pEC50, pKi: −log10 of the molar value. Converted amounts (≈) assume the structure as drawn. Each block holds one compound with its values, some of them ahead of it.
Tests used:
[1] = molecular target: Hepatitis C virus serine protease, NS3/NS4A (Hepatitis C virus, UniProt A3EZI9+D2K2A8); assay: (§1) Inhibition of HCV genotype 1a NS3/4A protease using Ac-DED(Edans)EEAbu-psi[COO]ASK(Dabcyl)-NH2 as substrate by FRET assay; set-up: species or system Hepatitis C virus subtype 1a
Outline: (§2)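 Full-length NS3/4A (protease–helicase/NTPase, genotype 1a) measured by FRET. Buffer: 50 mM HEPES pH 7.5, 10 mM DTT, 40% glycerol, 0.1% n-octyl-β-D-glucoside, 3.3% DMSO. Ki values derived.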

[2] = tested on: Hepatitis C virus; assay: Antiviral activity against HCV genotype 1b infected in human Huh-7 cells by firefly luciferase assay; type: functional, cell-based, Hepacivirus hominis
Outline: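 Huh-7 cells carrying a subgenomic HCV genotype 1b replicon with firefly luciferase reporter; EC50 derived from luciferase signal.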

[3] = (§3) Half life in human liver microsomes preincubated for 5 mins by LC/MS/MS analysis; type: ADME; details: liver microsomes
Outline: (§4)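 Compound at 1 µM preincubated 5 min at 37 °C with pooled human liver microsomes (0.5 mg/mL) in 0.1 M potassium phosphate pH 7.4. Reaction started with NADPH (1 mM final) and stopped at 0, 5, 15 and 40 min with ice-cold acetonitrile containing internal standard. LC/MS/MS read-out. ln(% remaining) regressed linearly on time; t1/2 and Clint derived assuming first-order kinetics. Dextromethorphan (3 µM) and midazolam (5 µM) served as CYP2D6/CYP3A4 controls.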

[4] = (§5) Intrinsic clearance in human liver microsomes preincubated for 5 mins by LC/MS/MS analysis; type: ADME; details: liver microsomes; outline: as §4
[5] = Solubility of the compound in PBS after 2 hrs by LC-MS/MS analysis; type: physicochemical
Outline: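 DMSO stock (10 mM) added to PBS to 1% final DMSO, rotated in glass vials 2 h at 37 °C. Centrifuged 10,000g for 30 min, then supernatant quantified by LC–MS/MS. Upper detection limit 100 µM.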

[6] = Apparent permeability from apical to basolateral side in human Caco2 cells; type: ADME, cell-based; details: Caco-2
Outline: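 Caco-2 monolayers on polycarbonate filter inserts, cells kept in 90% air/10% CO2. Compound diluted from 10 mM DMSO stock to 10 µM (final DMSO 0.1%) in FASSIF pH 7.4 on apical donor side. Receiver is HBSS pH 7.4 with 1% (w/v) BSA. Run at 37 °C with 500 rpm stirring. Receiver sampled at 15, 30 and 60 min, donor sampled at 60 min for mass balance. Membrane integrity checked afterwards, LC/MS/MS read-out, at least triplicates.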

[7] = tested on: Hepatitis C virus; assay: Antiviral activity against HCV genotype 1a; type: functional, Hepacivirus hominis; details: subtype 1a
[8] = tested on: Liver microsome; assay: as §3; type: ADME; details: microsomes; outline: as §4
[9] = tested on: Liver microsome; assay: as §5; type: ADME; details: microsomes, 5 min; outline: as §4
[10] = molecular target: Hepatitis C virus serine protease, NS3/NS4A (Hepatitis C virus, UniProt A3EZI9+D2K2A8, R155K); assay: Inhibition of HCV NS3/4A protease R155K mutant using Ac-DED(Edans)EEAbu-psi[COO]ASK(Dabcyl)-NH2 as substrate by FRET assay; set-up: species or system Hepacivirus hominis
[11] = molecular target: Hepatitis C virus serine protease, NS3/NS4A (Hepatitis C virus, UniProt A3EZI9+D2K2A8, D168V); assay: Inhibition of HCV NS3/4A protease D168V mutant using Ac-DED(Edans)EEAbu-psi[COO]ASK(Dabcyl)-NH2 as substrate by FRET assay; set-up: species or system Hepacivirus hominis
[12] = molecular target: Hepatitis C virus serine protease, NS3/NS4A (Hepatitis C virus, UniProt A3EZI9+D2K2A8, A156T); assay: Inhibition of HCV NS3/4A protease A156T mutant using Ac-DED(Edans)EEAbu-psi[COO]ASK(Dabcyl)-NH2 as substrate by FRET assay; set-up: species or system Hepacivirus hominis
[13] = molecular target: Hepatitis C virus serine protease, NS3/NS4A (Hepatitis C virus, UniProt D2K2A8+A3EZI9); assay: as §1; set-up: species or system Hepatitis C virus subtype 1a; outline: as §2

Compound: COc1ccc2c(O[C@@H]3C[C@@H](C(=O)Nc4ccccc4C(=O)NS(=O)(=O)c4ccccc4)N(C(=O)[C@@H](NC(=O)OC(C)(C)C)C(C)(C)C)C3)cc(-c3ccccc3)nc2c1
- pKi [1]: 6.08

Compound: C=CCCCS(=O)(=O)NC(=O)c1ccccc1NC(=O)[C@@H](NC(=O)OC(C)(C)C)c1ccc(Oc2cc(OC)nc(-c3ccccc3)n2)cc1
- half-life [3]: 16 min
- microsomal CLint [4]: 86 µL/min/mg
- solubility at 2 h [5]: 93 µM (≈ 65.3 µg/mL)
- Papp A→B [6]: 4 ×10⁻⁶ cm/s
- pKi [1]: 6.22

Compound: CCC[C@@H]1NC(=O)[C@@H](NC(=O)[C@@H](NC(=O)OC(C)(C)C)C(C)(C)C)c2ccc(cc2)Oc2cc(nc(-c3ccccc3)n2)/C=C/CCCS(=O)(=O)NC1=O
- pKi [1]: 5.62

Compound: CC(C)(C)OC(=O)N[C@H](C(=O)N[C@@H]1C(=O)Nc2ccccc2C(=O)NS(=O)(=O)CCC/C=C/c2cc(nc(-c3ccccc3)n2)Oc2ccc1cc2)C(C)(C)C
- pKi [1]: 6.18

Compound: COc1cc(Oc2ccc3cc2/C=C/CCS(=O)(=O)NC(=O)c2ccccc2NC(=O)[C@H]3NC(=O)OC(C)(C)C)nc(-c2ccccc2)n1
- pKi [1]: 5.89

Compound: COc1cc(Oc2ccc3cc2/C=C/CCS(=O)(=O)NC(=O)c2ccccc2NC(=O)[C@H]3NC(=O)[C@@H](NC(=O)OC(C)(C)C)C(C)(C)C)nc(-c2ccccc2)n1
- pKi [1]: 6.20

Compound: C=CCCCS(=O)(=O)NC(=O)c1ccccc1NC(=O)[C@H]1NC(=O)[C@H](C(C)(C)C)NC(=O)OCC/C=C/c2cc(nc(-c3ccccc3)n2)Oc2ccc1cc2
- pKi [1]: 6.41

Compound: C=CCCCS(=O)(=O)NC(=O)[C@H](CCC)NC(=O)[C@H]1NC(=O)[C@H](C(C)(C)C)NC(=O)OCC/C=C/c2cc(nc(-c3ccccc3)n2)Oc2ccc1cc2
- pKi [1]: 5.80

Compound: C=CCCCS(=O)(=O)NC(=O)c1ccccc1NC(=O)[C@@H](NC(=O)[C@@H](NC(=O)OC(C)(C)C)C(C)(C)C)c1ccc(Oc2cc(-c3ccccc3)nc3cc(OC)ccc23)c(C=C)c1
- pEC50 [2]: 5.27

Compound: C=CCCCS(=O)(=O)NC(=O)c1ccccc1NC(=O)[C@H](NC(=O)[C@@H](NC(=O)OC(C)(C)C)C(C)(C)C)c1ccc(Oc2cc(-c3ccccc3)nc3cc(OC)ccc23)c(C=C)c1
- pEC50 [2]: 5.27

Compound: COc1cc(Oc2ccc(C3NC(=O)[C@H](NC(=O)OC(C)(C)C)CCCCC/C=C/CCCS(=O)(=O)NC(=O)c4ccccc4NC3=O)cc2)nc(-c2ccccc2)n1 (single isomer, unassigned; diastereomer 2)
- pEC50 [2]: 4.82
- t1/2 [8]: 10 min
- microsomal intrinsic clearance [9]: 137 µL/min/mg
- pKi [10]: 6.66
- pKi [11]: 6.22
- pKi [12]: 6.80
- Papp [6]: 0.15 ×10⁻⁶ cm/s
- pKi [1]: 7.10

Compound: COc1cc(Oc2ccc(C3NC(=O)[C@H](NC(=O)OC(C)(C)C)CCCCC/C=C/CCCS(=O)(=O)NC(=O)c4ccccc4NC3=O)cc2)nc(-c2ccccc2)n1 (stereo in doubt; 29L)
- half-life [3]: 16 min
- microsomal CLint [4]: 87 µL/min/mg
- solubility at 2 h [5]: 51 µM (≈ 42.2 µg/mL)
- Papp [6]: 0.35 ×10⁻⁶ cm/s
- pKi [1]: 6.96

Compound: COc1cc(Oc2ccc(C3NC(=O)[C@H](NC(=O)OC(C)(C)C)CCCCCCCCCCS(=O)(=O)NC(=O)c4ccccc4NC3=O)cc2)nc(-c2ccccc2)n1 (stereo in doubt; 31L)
- pKi [13]: 6.96

Second part, the compound after the results:

- pKi [1]: 7.20
Compound: C=CCCCS(=O)(=O)NC(=O)[C@H](CCC)NC(=O)[C@@H](NC(=O)[C@@H](NC(=O)OC(C)(C)C)C(C)(C)C)c1ccc(Oc2cc(-c3ccccc3)nc3cc(OC)ccc23)c(C=C)c1

- pKi [1]: 6.52
Compound: C=CCCCS(=O)(=O)NC(=O)[C@H](CCC)NC(=O)[C@@H]1C[C@@H](Oc2cc(-c3ccccc3)nc3cc(OC)ccc23)CN1C(=O)[C@@H](NC(=O)OC(C)(C)C)C(C)(C)C

- pKi [1]: 9.52
Compound: COc1ccc2c(O[C@@H]3C[C@H]4C(=O)N[C@]5(C(=O)O)C[C@H]5/C=C\CCCCC[C@H](NC(=O)OC5CCCC5)C(=O)N4C3)cc(-c3csc(NC(C)C)n3)nc2c1

- pEC50 [2]: < 5.00
- half-life [3]: 83 min
- microsomal CLint [4]: 17 µL/min/mg
- solubility at 2 h [5]: 66 µM (≈ 55.5 µg/mL)
- Papp A→B [6]: 1.7 ×10⁻⁶ cm/s
- pKi [1]: 7.59
Compound: C=CCCCS(=O)(=O)NC(=O)c1ccccc1NC(=O)[C@@H](NC(=O)[C@@H](NC(=O)OC(C)(C)C)C(C)(C)C)c1ccc(Oc2cc(OC)nc(-c3ccccc3)n2)c(C=C)c1

- pEC50 [2]: < 5.00
- pKi [1]: 7.48
Compound: C=CCCCS(=O)(=O)NC(=O)c1ccccc1NC(=O)[C@H](NC(=O)[C@@H](NC(=O)OC(C)(C)C)C(C)(C)C)c1ccc(Oc2cc(OC)nc(-c3ccccc3)n2)c(C=C)c1

- solubility at 2 h [5]: 101 µM (≈ 73.5 µg/mL)
- Papp A→B [6]: 1 ×10⁻⁶ cm/s
- pKi [1]: 6.72
Compound: C=CCCCS(=O)(=O)NC(=O)c1ccccc1NC(=O)[C@@H](NC(=O)OC(C)(C)C)c1ccc(Oc2cc(OC)nc(-c3ccccc3)n2)c(C=C)c1

- pKi [1]: 7.40
- pEC50 [7]: 6.46
Compound: CCC[C@H](NC(=O)C1[C@H]2CCC[C@H]2CN1C(=O)[C@@H](NC(=O)[C@@H](NC(=O)c1cnccn1)C1CCCCC1)C(C)(C)C)C(=O)C(=O)NC1CC1 (stereo partly specified)

- pKi [1]: 6.51
Compound: COc1ccc2c(Oc3ccc([C@H](NC(=O)[C@@H](NC(=O)OC(C)(C)C)C(C)(C)C)C(=O)Nc4ccccc4C(=O)NS(=O)(=O)c4ccccc4)cc3)cc(-c3ccccc3)nc2c1

- pKi [1]: 6.66
Compound: C=CCCCS(=O)(=O)NC(=O)c1ccccc1NC(=O)[C@@H](NC(=O)OC(C)(C)C)c1ccc(Oc2cc(C=C)nc(-c3ccccc3)n2)cc1

- pKi [1]: 6.43
Compound: C=CCCS(=O)(=O)NC(=O)c1ccccc1NC(=O)[C@@H](NC(=O)OC(C)(C)C)c1ccc(Oc2cc(OC)nc(-c3ccccc3)n2)c(C=C)c1

- pKi [1]: 6.96
Compound: C=CCCCS(=O)(=O)NC(=O)c1ccccc1NC(=O)[C@@H](NC(=O)[C@@H](NC(=O)OCCC=C)C(C)(C)C)c1ccc(Oc2cc(C=C)nc(-c3ccccc3)n2)cc1

- half-life [3]: 23 min
- microsomal CLint [4]: 60 µL/min/mg
- solubility at 2 h [5]: 91 µM (≈ 77.8 µg/mL)
- Papp A→B [6]: 0.22 ×10⁻⁶ cm/s
- pKi [1]: 6.64
Compound: C=CCCCCC[C@H](NC(=O)OC(C)(C)C)C(=O)N[C@H](C(=O)Nc1ccccc1C(=O)NS(=O)(=O)CCCC=C)c1ccc(Oc2cc(OC)nc(-c3ccccc3)n2)cc1

- half-life [3]: 22 min
- microsomal CLint [4]: 64 µL/min/mg
- solubility at 2 h [5]: 33 µM (≈ 26.9 µg/mL)
- Papp A→B [6]: 0.22 ×10⁻⁶ cm/s
- pKi [1]: 7.02
Compound: C=CCCCS(=O)(=O)NC(=O)c1ccccc1NC(=O)[C@@H](NC(=O)[C@@H](NC(=O)OC(C)(C)C)C(C)(C)C)c1ccc(Oc2cc(OC)nc(-c3ccccc3)n2)cc1

- pKi [1]: 6.66
Compound: COc1cc(Oc2ccc(C3NC(=O)[C@H](NC(=O)OC(C)(C)C)CCCCC/C=C/CCS(=O)(=O)NC(=O)c4ccccc4NC3=O)cc2)nc(-c2ccccc2)n1 (stereo partly specified)

- pKi [1]: 6.89
Compound: COc1cc(Oc2ccc(C3NC(=O)[C@H](NC(=O)OC(C)(C)C)CCCCCCCCCS(=O)(=O)NC(=O)c4ccccc4NC3=O)cc2)nc(-c2ccccc2)n1 (stereo partly specified)

- pKi [1]: 10.30
- pEC50 [7]: 8.30
Compound: CC[C@@H]1C[C@]1(NC(=O)[C@@H]1C[C@@H]2CN1C(=O)[C@H](C(C)(C)C)NC(=O)OCC(C)(C)CCCCc1cccc3c1CN(C3)C(=O)O2)C(=O)NS(=O)(=O)C1CC1

- pKi [1]: 9.44
- pEC50 [7]: 8.11
Compound: COc1ccc2c(O[C@@H]3C[C@H]4C(=O)N[C@]5(C(=O)NS(=O)(=O)C6CC6)C[C@H]5/C=C\CCCCN(C)C(=O)[C@@H]4C3)cc(-c3nc(C(C)C)cs3)nc2c1C

- pKi [1]: 6.96
Compound: COc1cc(Oc2ccc(C3NC(=O)[C@H](NC(=O)OC(C)(C)C)CCCCCCCCCCS(=O)(=O)NC(=O)c4ccccc4NC3=O)cc2)nc(-c2ccccc2)n1 (single isomer, unassigned; diastereomer 2)

- pKi [1]: 7.85
Compound: CC(C)(C)NC(=O)N[C@H](C(=O)N1C[C@H]2[C@@H]([C@H]1C(=O)NC(CC1CCC1)C(=O)C(N)=O)C2(C)C)C(C)(C)C (stereo partly specified) [BOCEPREVIR]

Reference: ChEMBL document CHEMBL3352136, “Vinylated linear P2 pyrimidinyloxyphenylglycine based inhibitors of the HCV NS3/4A protease and corresponding macrocycles” (Bioorg Med Chem, 2014)
